CCR6 antag = blocks CCL20-driven beta-arrestin recruitment at human CCR6. CHO-K1 CCR6 PathHunter beta-arrestin, luminescence, CCL20-stimulated. P51684. 340,000 tested, 0.49% active. inhibition, % at 20 µM;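 active = compounds whose inhibition of the agonist-driven luminescence signal at 20 µM reaches about 50%, limit read from the data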;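 note: cells stimulated with CCL20 at 14 nM final; plate controls were DMSO with CCL20 for no effect and DMSO without agonist for full effect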
EBI2 antag = blocks human EBI2 receptor beta-arrestin signaling; P32249; EBI2 beta-arrestin recruitment, luminescence, 7a,25-OHC stimulated; inhibition, % at 5 µM; 360,000 tested, 0.81% active; AID 651636; in the data active = inhibition above about 38%;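 note: enzyme fragment complementation signal reports receptor beta-arrestin coupling in cells; 0% = agonist plus DMSO wells and 100% = wells without agonist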
APJ antagonist = antagonists of human APJ apelin receptor | P35414 | inhibition, % at 20 µM | CHO-K1 APJ beta-arrestin complementation, luminescence | 330,000 tested, 0.32% active | AID 2521;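 active = inhibition above about 40% at 20 µM, limit read from the data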;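 note: cells challenged with 10 nM apelin-13 agonist together with compound; plate controls were apelin-13 plus DMSO wells for no effect and DMSO wells lacking apelin-13 for full effect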
APJ ag = activates the human apelin receptor APJ. P35414. CHO-K1 APJ PathHunter beta-arrestin, luminescence; 0% DMSO wells, 100% apelin. activation, % at 20 µM. 330,000 tested, 0.11% active. AID 2520;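 active = activation more than six SD over the plate average, tested at 20 µM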;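 note: 0% = DMSO alone and 100% = apelin-13 at 10 nM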
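assay system = CHO-K1 APJ beta-arrestin complementation cell line | input = cell density 1000 per well | dosing = compound 20 µM once, DMSO 1% | timing = compound 90 min 25 °C, reagent 1 h | measured by = luminescence from split beta-galactosidase complementation, Galacton Star/Emerald II substrate | read-out basis = APJ agonist activity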
CXCR6 inh = inhibitors of human CXCR6 receptor. O00574. CHO-K1 PathHunter CXCR6 beta-arrestin, luminescence. inhibition, % at 20 µM. 360,000 tested, 0.36% active. AID 602244; in the data active = inhibition above about 34%, passing the limit was not always enough;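 note: antagonist mode with CXCL16 agonist at 10 nM final; 0% = 10 nM CXCL16 with DMSO and 100% = unstimulated wells without agonist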
Target sequence (O00574 whole entry, looked up): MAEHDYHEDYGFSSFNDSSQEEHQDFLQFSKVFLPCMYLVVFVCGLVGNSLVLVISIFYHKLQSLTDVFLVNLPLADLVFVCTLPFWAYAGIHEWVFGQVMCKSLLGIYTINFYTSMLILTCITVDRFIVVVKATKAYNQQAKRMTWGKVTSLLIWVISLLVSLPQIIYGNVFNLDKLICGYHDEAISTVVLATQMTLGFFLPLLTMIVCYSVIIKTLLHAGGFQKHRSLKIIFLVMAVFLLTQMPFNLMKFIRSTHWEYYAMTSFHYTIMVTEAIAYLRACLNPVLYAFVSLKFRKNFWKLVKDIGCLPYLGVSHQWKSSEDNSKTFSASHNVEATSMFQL
EBI2 conf = EBI2 (human) antagonism, single concentration confirmation. shares compounds with EBI2 antag. EBI2 beta-arrestin luminescence, 7a,25-OHC antagonism. inhibition, % at 5 µM. 2,400 tested, 29% active;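 active = inhibition of at least 50%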
EBI2 agonist = EBI2 agonism counter-screen. shares compounds with EBI2 antag. EBI2-expressing cells, agonist mode, luminescence, 60 min; 0% vehicle, 100% 7α,25-dihydroxycholesterol control. activation, % at 5 µM. 2,400 tested, under 10 active;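 active = activation of at least 50%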
bGal cs = beta-galactosidase inhibition counter-screen; purified beta-galactosidase, luminescent Galacton Star, 15 min; AID 652176; shares compounds with EBI2 antag; inhibition, % at 5 µM; 2,400 tested, 1% active;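 active = replicate-average signal at least 3 plate SD below neutral wells, shown as high inhibition, flagging enzyme-inhibiting false positives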;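 note: 0% = DMSO wells with enzyme and 100% = wells lacking enzyme; higher means stronger loss of beta-gal luminescence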
* hit, by the source's call; x = not tested or not shown; ! = not active in a repeat. A selection: hits, their analogues and other compounds. The true share with any hit is near 1.5%.

SMILES	CCR6 antag	EBI2 antag	APJ antagonist	APJ ag	CXCR6 inh	EBI2 conf	EBI2 agonist	bGal cs
CCN(CC(=O)Nc1c(F)cccc1F)C(=O)C1CC(=O)N(CCc2ccc(OC)c(OC)c2)C1 (stereo unspecified)	-6	-4	6	-4	-5	x	x	x
Clc1cccc(/C=N/N2CCN(Cc3ccccc3)CC2)c1	20	8	7	-1	14	x	x	x
O=C(COc1ccc(Br)cc1)N1CCN(c2ncccn2)CC1	-4	94*	-6	-4	-8	79*	0	1
Nc1c(S(=O)(=O)c2ccccc2)c2nc3ccccc3nc2n1/N=C/c1ccco1	17	67*	-14	12	8	77*	0	-14
CC(=O)N1CCN(C(=O)c2ccc(Oc3ccccc3)cc2)CC1	-7	2	5	-3	4	x	x	x
Cc1cccc2sc(N(CCCN(C)C)C(=O)c3ccc(S(=O)(=O)N4CCc5ccccc5C4)cc3)nc12	-5	-4	-5	21	5	x	x	x
COc1ccc(/C=C2/C(=O)ON=C2C)cc1Cl	-8	-6	3	-1	-6	x	x	x
CC(C)c1ccc(/C=C/C(=O)N2CCCCCC2)cc1	12	36	0	-4	3	x	x	x
COc1ccc(C(=O)C2CCN(C(=S)NCC3CCCO3)CC2)cc1 (stereo unspecified)	7	61*	5	-1	-7	26	1	5
COc1ccc(S(=O)(=O)N2C[C@H]3CON(C)[C@H]3C[C@H]2c2ccc(-c3cc4ccccc4o3)cc2)cc1	x	28	x	x	-6	x	x	x
CN1C2C=C3C(C#N)=C(N)C(C#N)(C#N)[C@@H](c4ccc(Cl)cc4)[C@@H]3C1CC2 (stereo partly specified)	11	32	14	-1	14	x	x	x
FC(F)(F)Oc1ccccc1C(c1nnnn1Cc1ccccc1)N1CCN(C/C=C/c2ccccc2)CC1 (stereo unspecified)	x	67*	x	x	23	24	-1	6
C[C@H](NC(=O)c1ccc(C(C)(C)C)cc1)C(=O)N1CCN(C/C=C/c2ccccc2)CC1	21	72*	-7	-3	8	54*	0	-13
O=C(c1ccco1)N1CCN(C(=O)c2cc3c(s2)-c2ccccc2OC3)CC1	19	70*	21	-1	2	62*	1	-1
O=C(Nc1cnn(C23CC4CC(CC(C4)C2)C3)c1)c1cc(-c2ccccc2)on1	19	63*	-30	0	2	37	1	5
O=C(COC(=O)C1CCC(=O)N1)Nc1cccc([N+](=O)[O-])c1 (stereo unspecified)	16	3	7	-3	2	x	x	x
O=C1/C(=C/c2ccc(S(=O)(=O)O)cc2S(=O)(=O)O)CCc2ccccc21	x	-9	x	x	4	x	x	x
Cc1ccc(OCc2nnnn2-c2ccccc2)cc1	14	51*	15	1	1	33	1	7
CCC(C)NC(=O)C1CCN(C(=O)c2ccccc2)CC1 (stereo unspecified)	11	4	3	0	2	x	x	x
COc1cccc(SCC2(O)CCN(C(=O)c3ccc(Cl)cc3)CC2)c1	21	55*	-10	-1	6	48	0	5
Cn1cccc1CC(=O)N/N=C\c1ccccc1	5	44*	8	-4	-9	11	-1	-6
Cc1ccc(OCCNC(=O)Cc2ccc(F)cc2)cc1	6	50*	11	-4	0	44	1	5
O=C(CCc1ccccc1)N1CCN(C(=O)CCc2ccccc2)CC1	9	55*	x	x	0	25	-1	-8
Cc1ccc(/C=N/NC(=S)NC2CCS(=O)(=O)C2)cc1 (stereo unspecified)	1	44*	17	4	-8	44	1	7
O=C(/C=C/c1ccc(F)cc1)N1CCN(c2ccccn2)CC1	12	91*	4	-4	-9	81*	1	1
SMILES	CCR6 antag	EBI2 antag	APJ antagonist	APJ ag	CXCR6 inh	EBI2 conf	EBI2 agonist	bGal cs
Cn1nc(C2CC2)cc1NC(=O)C1(C)CCN1C(=O)c1ccccc1CCc1ccccc1 (stereo unspecified)	x	11	x	x	0	x	x	x
C=C(C)C(O)Cc1c(OC)ccc(C(=O)/C=C/c2ccc(O)cc2)c1O (stereo unspecified)	29	17	-10	-2	5	x	x	x
Cc1ccc(F)c(S(=O)(=O)NC(=O)C2(C)CCN2C(=O)CC2CCCCC2)c1 (stereo unspecified)	x	-3	x	x	0	x	x	x
O=C1C=C(c2cccc3c2oc2ccccc23)C[C@@H](c2ccc(F)cc2)C1	4	76*	3	-4	-2	56*	0	-12
c1ccc(N(c2ccccc2)c2nc(N3CCCC3)nc(-n3ccnc3)n2)cc1	34	40*	27	-4	9	38	3	1
CCOC(=O)c1ccc(N=c2sc(C(=O)OC)cc(=O)n2CCCN2CCOCC2)cc1	10	68*	14	-4	10	67*!	0	-12
CC(C)C[C@H]1CNC(=S)N1C[C@H]1CCCN1C[C@H](CC(C)C)N1C[C@H](Cc2ccc(O)cc2)N(CCc2ccccc2)C1=S	x	43*	x	x	12	14	1	8
CCCS(=O)(=O)NC(=O)C1(C)CCCN(C(=O)c2cc(-c3cccs3)oc2C)C1 (stereo unspecified)	x	-16	x	x	4	x	x	x
Cc1c(NC(=O)COC(=O)CSc2ccc(C(N)=O)cc2[N+](=O)[O-])c(=O)n(-c2ccccc2)n1C	11	-1	3	-4	9	x	x	x
O=C(NCCc1ccccc1)c1ccc(CS(=O)Cc2cccc(Cl)c2)o1 (stereo unspecified)	12	23	11	-1	2	x	x	x
CCc1ccc(C(C)(O)C(CN2CCOCC2)c2ccccc2)cc1 (stereo unspecified)	10	-6	4	-6	0	x	x	x
COc1cccc(Oc2nc(-c3ccncc3)nc3ccccc23)c1	10	44*	-11	1	6	5	1	9
COCCNC(=O)c1cc(-c2ccccc2)sc1N	x	2	x	x	x	x	x	x
CCOc1ccc(S(=O)(=O)N2CCN(C(=O)COc3ccc(Br)cc3)CC2)cc1	22	88*	-17	0	-2	81*	1	2
CCOc1ccc(N=Nc2ccc(O)c3ncccc23)cc1	28	28	25	-9	-2	x	x	x
